Columns and labels:
[1] = target: T1, Amine oxidase [flavin-containing] A (Homo sapiens, UniProt P21397); test: Inhibition of human recombinant MAOA expressed in baculovirus infected BTI insect cells assessed as hydrogen peroxide production at 100 uM after 15 mins by Amplex red assay; conditions: 0.25 h; for inhibition (INH): 100 µM
T1 sequence (P21397 whole entry): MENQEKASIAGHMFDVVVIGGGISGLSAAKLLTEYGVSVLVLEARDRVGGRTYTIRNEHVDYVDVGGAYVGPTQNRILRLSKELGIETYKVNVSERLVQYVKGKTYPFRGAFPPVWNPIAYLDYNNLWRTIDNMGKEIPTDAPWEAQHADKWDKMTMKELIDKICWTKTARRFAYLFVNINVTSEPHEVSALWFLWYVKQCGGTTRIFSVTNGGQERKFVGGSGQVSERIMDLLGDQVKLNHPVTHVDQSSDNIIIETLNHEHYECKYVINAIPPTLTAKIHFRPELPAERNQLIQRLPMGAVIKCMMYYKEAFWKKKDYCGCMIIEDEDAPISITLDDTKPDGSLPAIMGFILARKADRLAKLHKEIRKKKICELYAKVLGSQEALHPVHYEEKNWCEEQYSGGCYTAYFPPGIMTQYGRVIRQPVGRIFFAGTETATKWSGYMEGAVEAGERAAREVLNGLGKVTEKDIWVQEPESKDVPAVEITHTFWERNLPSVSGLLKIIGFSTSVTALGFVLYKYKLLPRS
How it was run: (§1)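 Recombinant hMAO-A or hMAO-B, in an amount oxidizing 165 pmol p-tyramine/min in controls, preincubated with test drug 15 min at 37 °C in 0.05 M sodium phosphate pH 7.4, dark. Reaction started with 1 U/ml HRP, Amplex Red and 1 mM p-tyramine (final). Resorufin read at ex 545/em 590 nm over 15 min. Background subtracted; vehicle (DMSO) controls. Precipitation limited higher concentrations.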

[2] = target: T2, Amine oxidase [flavin-containing] B (Homo sapiens, UniProt P27338); test: Inhibition of human recombinant MAOB expressed in baculovirus infected BTI insect cells assessed as hydrogen peroxide production at 100 uM after 15 mins by Amplex red assay; conditions: 0.25 h; for inhibition (INH): 100 µM; how it was run: as §1
T2 sequence (P27338 whole entry): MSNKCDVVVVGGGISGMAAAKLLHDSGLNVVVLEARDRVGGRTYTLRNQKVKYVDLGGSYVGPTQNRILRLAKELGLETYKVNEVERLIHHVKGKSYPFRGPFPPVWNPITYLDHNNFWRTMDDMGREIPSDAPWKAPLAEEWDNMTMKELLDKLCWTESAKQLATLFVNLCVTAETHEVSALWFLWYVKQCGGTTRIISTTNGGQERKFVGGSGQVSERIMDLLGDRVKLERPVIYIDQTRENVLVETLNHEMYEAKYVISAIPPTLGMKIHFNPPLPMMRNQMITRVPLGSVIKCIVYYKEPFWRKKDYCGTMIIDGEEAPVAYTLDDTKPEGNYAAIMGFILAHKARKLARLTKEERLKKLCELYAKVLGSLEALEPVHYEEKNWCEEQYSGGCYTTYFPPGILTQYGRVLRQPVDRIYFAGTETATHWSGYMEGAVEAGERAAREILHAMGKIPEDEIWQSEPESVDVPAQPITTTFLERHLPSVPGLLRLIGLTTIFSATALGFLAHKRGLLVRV

Homo sapiens = organism: Homo sapiens; test: Selectivity index, ratio of IC50 for human recombinant MAOA to IC50 for human recombinant MAOB
How it was run: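 IC50 values for hMAO-A and hMAO-B came from the Amplex Red/HRP assay, with 1 mM p-tyramine and readings at ex 545/em 590 nm at 37 °C. […] The selectivity index is IC50(MAO-A)/IC50(MAO-B). Where MAO-A was not inhibited, its IC50 was set at the highest concentration tested. Values are mean ± SEM.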

[3] = target: T2, Amine oxidase [flavin-containing] B; test: biochemical; type: cell-based
[4] = target: T2, Amine oxidase [flavin-containing] B; test: Inhibition of human recombinant MAOB expressed in baculovirus infected BTI insect cells assessed as hydrogen peroxide production at 1 mM after 15 mins by Amplex red assay; conditions: 0.25 h, 1000 µM; how it was run: as §1

Row | SMILES | inhibition (INH) [1] | inhibition (INH) [2] | Selectivity Index (Homo sapiens) | IC50 [3] [µM] | also measured
1 | CC1CN(C(N)=S)N=C1c1ccc(Cl)cc1 (stereo unspecified) | – | – | – | – | inhibition at 100 µM [1]: 40%; inhibition at 100 µM [2]: 40%
2 | NC(=S)N1CCC(c2ccc(F)cc2)=N1 | Not Active | Not Active | – | – | –
3 | CC1CN(C(N)=S)N=C1c1ccccc1 (stereo unspecified) | Not Active | – | – | – | inhibition at 100 µM [2]: 40%
4 | O=C(NCCN1CCOCC1)c1ccc(Cl)cc1 [MOCLOBEMIDE] | – | – | – | – | inhibition (INH) [4]: Not Active
5 | Cc1ccc(C2=NN(C(N)=S)CC2C)cc1 (stereo unspecified) | Not Active | – | – | – | inhibition at 100 µM [2]: 40%
6 | Cc1ccc(C2=NN(C(N)=S)CC2)cc1 | Not Active | – | > 5.51 | 18.1 | –
7 | CC1CN(C(N)=S)N=C1c1ccc(F)cc1 (stereo unspecified) | – | – | – | – | inhibition at 100 µM [1]: 40%; inhibition at 100 µM [2]: 40%
8 | Cc1cccc(C2=NN(C(N)=S)CC2)c1 | Not Active | Not Active | – | – | –
9 | CNC(=S)N1CCC(c2ccc(F)cc2)=N1 | Not Active | – | > 1.96 | 51 | –
10 | COc1ccc(C2=NN(C(N)=S)CC2C)cc1 (stereo unspecified) | – | – | > 1.18 | 84.6 | inhibition at 100 µM [1]: 40%
11 | CNC(=S)N1CCC(c2cccc(C)c2)=N1 | Not Active | – | > 1.87 | 53.4 | –
12 | CNC(=S)N1CC(C)C(c2ccc(OC)cc2)=N1 (stereo unspecified) | Not Active | – | > 2.02 | 49.4 | –
13 | CNC(=S)N1CC(C)C(c2ccc(C)cc2)=N1 (stereo unspecified) | – | – | – | – | inhibition at 100 µM [1]: 40%; inhibition at 100 µM [2]: 40%
14 | COc1ccc(C2=NN(C(N)=S)CC2)cc1 | Not Active | – | > 6.46 | 15.5 | –

Second part, led by results:

Row | inhibition (INH) [1] | inhibition (INH) [2] | Selectivity Index (Homo sapiens) | IC50 [3] [µM] | SMILES | also measured
15 | Not Active | Not Active | – | – | NC(=S)N1CCC(c2cccs2)=N1 | –
16 | Not Active | Not Active | – | – | COc1cccc(C2=NN(C(N)=S)CC2)c1 | –
17 | Not Active | – | > 7.3 | 13.7 | CNC(=S)N1CCC(c2ccc(OC)cc2)=N1 | –
18 | Not Active | – | > 1.4 | 71.3 | CNC(=S)N1CCC(c2cccc(OC)c2)=N1 | –
19 | Not Active | Not Active | – | – | Cc1ccccc1C1=NN(C(N)=S)CC1 | –
20 | Not Active | Not Active | – | – | CNC(=S)N1CCC(c2ccccc2C)=N1 | –
21 | Not Active | – | – | – | CNC(=S)N1CC(C)C(c2ccccc2)=N1 (stereo unspecified) | inhibition at 100 µM [2]: 40%
22 | Not Active | – | > 2.87 | 34.8 | CNC(=S)N1CC(C)C(c2ccc(Cl)cc2)=N1 (stereo unspecified) | –
23 | Not Active | Not Active | – | – | CNC(=S)N1CCC(c2cccs2)=N1 | –
24 | Not Active | Not Active | – | – | NC(=S)N1CCC(c2ccc(Cl)cc2Cl)=N1 | –
25 | – | – | > 5.96 | 16.8 | CNC(=S)N1CCC(c2ccc(C)cc2)=N1 | inhibition at 100 µM [1]: 40%
26 | Not Active | – | – | – | CNC(=S)N1CC(C)C(c2ccc(F)cc2)=N1 (stereo unspecified) | inhibition at 100 µM [2]: 40%

Source: ChEMBL document CHEMBL1250494, “Synthesis of new 3-aryl-4,5-dihydropyrazole-1-carbothioamide derivatives. An investigation on their ability to inhibit monoamine oxidase” (Eur J Med Chem, 2010)
